Results: ChEMBL document CHEMBL4513216, “Probing the Open Global Health Chemical Diversity Library for Multistage-Active Starting Points for Next-Generation Antimalarials” (ACS Infect Dis, 2020)

Assay: Toxicity liver stage against HepG2, at 10uM
Type: cell-based
Set-up: test concentration 10 uM, cell line HepG2-A16-CD81EGFP
Conditions: human, HepG2-A16-CD81EGFP cells; read-out: INHIBITION
In short: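 Uninfected HepG2-A16-CD81EGFP cells, 3 × 10^3 per well, 1536-well, plated on prespotted compound at 10 μM final, parasite-free screening media added to match infected plates; puromycin 10 μM positive, DMSO 0.5% negative; run in parallel with 48 h PbLuc assay at 37 °C, 5% CO2; viability by CellTiter-Glo luminescence, normalized to controls.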

SMILES | cytotoxicity at 10 µM [%]
Cc1cn[nH]c1C1COCCN1C(=O)c1ccc2c(c1)CCCC2 (configuration not stated) | -0.21
CC(C)N1CCN(C)CC1c1nnc2ccc(C(=O)N3CCCC3)cn12 (configuration not stated) | -145
CCOCc1ccc(NC(=O)C(C)C)cc1 | 2.25
COC(=O)CCNC(=O)c1c[nH]cc1-c1cccc(OC)c1 | 4.89
Oc1ccccc1-c1cc(-c2nc(C3CC3)n[nH]2)[nH]n1 | 0.45
Cc1cc(CN2CCCC(CNC(=O)Cn3cccn3)C2)oc1C (configuration not stated) | 6.2
Cc1ccccc1OC1CCN(CC(=O)Nc2c(C)nn(C)c2C)CC1 | 0.919
Cc1ccc(NCc2cncc3c2CCN(Cc2ccccn2)C3)nn1 | -6.4
CCOCc1ccc(CNc2cncc(-n3cccn3)n2)cc1 | 20.8
CCN(CC)C1(Cc2cc(-c3ccccn3)on2)COC1 | 1.41
CC(C)NC(=O)CCNC(=O)CCc1cc(Br)cs1 | -3.16
CCS(=O)(=O)N1CCCC2(COCCN(c3ccccn3)C2)C1 (configuration not stated) | -1.02
Cn1c(CCC(=O)N2CCCC3(CC2)CNC(=O)O3)nc2cccnc21 (configuration not stated) | -3.56
Cn1cc(C(=O)N2CCN(c3ncccn3)CC2)ccc1=O | -7.82
COc1ccc(-c2nnc(CNCCn3cc(C)cn3)o2)cc1 | 1.32
CN(C)C(=O)CN1C(=O)CCC12CCN(Cc1ccc(F)cc1)CC2 | 7.8
Cc1nc(CN2CCN3C[C@H](Oc4cncnc4)C[C@H]3C2)cs1 | -81.4
OC(COCc1ccccc1)CSc1nnc(C2CC2)n1C1CC1 (configuration not stated) | 4.93
COc1ccc(NC(=O)c2cnc(N3CCN(C)CC3)nc2C)cc1 | -3.45
Cc1cc(SCC(N)=O)nc(-c2ccc(F)cc2)n1 | -3.42
C=Cn1ncc(CN2C[C@@H]3C[C@@H](O)CN3C[C@@H]2Cc2ccccc2)c1C | 4.02
CC(C)(O)CN1CCN(C(=O)c2cccn2Cc2ccccc2)CC1 | -3.88
O=C(c1ccc(C2CCCO2)s1)N1CCCOCC1 (configuration not stated) | -0.256

SMILES | cytotoxicity at 10 µM [%]
O=C(c1n[nH]c(=O)c2ccccc12)N1CCCC1Cn1cccn1 (configuration not stated) | -0.743
CCC(C)(C)NC(=O)CN(C)C(c1cccc(F)c1)c1ccccn1 (configuration not stated) | -3.15
Cc1ccsc1[C@@H]1CCN(C(=O)CCCn2cncn2)C[C@H]1O | -6.91
CCC(C)S(=O)(=O)N1CCc2nc(C3CCNCC3)ncc2C1 (configuration not stated) | -10.7
O=C(Cc1ccc2c(c1)OCCO2)NC1CCCCC1 | -12.3
CCC1CN(c2ncnc3nc[nH]c23)CCO1 (configuration not stated) | 19.5
Cc1nc(CSCCC(=O)NCc2ccncc2)cs1 | -15.6
CCOc1cc(/C=C/c2ncc(C(=O)O)s2)cc(Br)c1OC | 7.59
N#Cc1cnn(C(=O)COc2ccccc2F)c1N | 2.92
CN(C)C(CNC(=O)c1cccc(C(N)=O)c1)c1ccccc1Cl (configuration not stated) | -4.83
Cc1cc(C)c(C(=O)N2CCC3(CCCN(CC(C)(C)C)C3)C2)[nH]1 (configuration not stated) | -3.73
CCN(C)c1ncnc2c1CCN(Cc1nccs1)CC2 | -2.46
COc1cc(C2SCC(=O)Nc3ccsc32)cc(OC)c1O (configuration not stated) | 54.7
COCCC1(C(=O)O)CCCN(CCc2ccccc2)C1 (configuration not stated) | 10.6
NCCn1cc(C(=O)N2CCCCCC2c2cccc(F)c2)nn1 (configuration not stated) | 8.48
O=C(CCn1ncc2c(Cl)cccc21)NCC1CC1 | 10.6
Cn1cc(C[C@H]2[C@H](N3CCOCC3)CCN2C(=O)c2ccco2)cn1 | 2.44
COc1ncnc2c1CCN(Cc1cccs1)CC2 | 8.55
Cn1nccc1CCC(=O)N1CCC(c2cnccn2)CC1 | -21.7
COCC(=O)N1CCCn2c(CN3CCOCC3)nnc2C1 | -131
Cn1cc(-c2c(C#N)c(N)nc3c2CCc2[nH]ccc2-3)cc1C#N | -1.68
CCN(CC(C)C#N)C(=O)CNc1ccc(C(N)=O)c(C)c1 (configuration not stated) | 8.54
Cn1nccc1C(=O)N1CCOC(Cc2cccnc2)C1 (configuration not stated) | -7.95

SMILES | cytotoxicity at 10 µM [%]
CCn1cc2c(n1)C(COCC1CC1)CN(C(=O)c1cc(C)on1)C2 (configuration not stated) | 17.8
Cn1cnc2c1CCN(CCCc1ccccc1)C2 | -1.13
Cc1cccc2c1nc(CCO)n2-c1ccc(N)nc1 | -1.32
CN(C(=O)c1ccncc1Cl)c1ccccc1S(C)(=O)=O | 17.6
COc1c(CNC2CCN(c3ncccn3)CC2)c(C)nn1C | -1.66
CSCCC(NC(=O)c1ccc2ccccc2n1)C(=O)N(C)C (configuration not stated) | -12
O=C1CC(N(C(=O)Cc2csc(-c3ccccc3)n2)C2CC2)C(=O)N1 (configuration not stated) | 3.51
O=C(c1cscn1)N1C[C@H](OCc2cccnc2)[C@H]2COC[C@H]21 | -2.07
CS(=O)(=O)N[C@@H]1CN(Cc2ccccc2)C[C@H]1O | -2.92
Cc1n[nH]c(C)c1-c1nccnc1CC1CCNC1 (configuration not stated) | -4.96
CC(=O)N1CCCC1c1cccc(Oc2ccccc2F)n1 (configuration not stated) | -2.53
CC(O)CN1CCN(C(=O)c2cccn2Cc2ccncc2)CC1 (configuration not stated) | -10.9
CCc1ccc(C(=O)N2CCCCC2Cn2cccn2)o1 (configuration not stated) | -6.8
CN(Cc1cccc(F)c1)C(=O)CS(=O)(=O)Cc1ccc(Cl)c(Cl)c1 | -4.67
O=C(c1cccnc1)N1C[C@H]2CC[C@@H](C1)N(Cc1ncc[nH]1)C2 | -13.2
c1ccc(C2CN(C3CC3)CC3(CCN(Cc4cscn4)CC3)C2)cc1 (configuration not stated) | 5.58
Cn1cccc1C(=O)N1CC2(CCN(C(=O)c3cccnc3)C2)C1 | -98.4
CC(C)[C@H]1CN(Cc2ccncc2)C[C@@H]1NC(=O)C1(C#N)CCOCC1 | -4.81
CC(=O)N(C)c1nc(CN2CCCCC2Cn2cncn2)cs1 (configuration not stated) | -5.79
CC(C)c1cc(NCC2(Cn3cccn3)CC2)nc(N)n1 | 3.19
CN(Cc1cscn1)C1CCCN(Cc2noc(C3CC3)n2)C1 (configuration not stated) | -2.77
c1ccc2nc(N3CCOC(Cn4cccn4)C3)cnc2c1 (configuration not stated) | -9.86
CSc1ccsc1C(=O)NCCNC(=O)C1CC1 | 1.93

SMILES | cytotoxicity at 10 µM [%]
CCN(C)c1ncnc2c1CCN(C(=O)c1ccno1)CC2 | -10
O=C(N1CCN(CCO)CC1)C1(O)Cc2ccccc2C1 | -2.92
CCn1nc2c(cc1=O)CN(CCOc1ccccc1C#N)CC2 | 19.2
CCNC(=O)NCC1(CN2CCOCC2)CCCCC1 | 6.73
NC(=O)NCC1CCCCN1Cc1nc(-c2ccco2)no1 (configuration not stated) | -6.06
CCOc1ccnc(N2CCN(C(=O)c3cn[nH]c3C)CC2)n1 | 3.54
CC(C)CNC(=O)c1cc2c(s1)CCN2Cc1cccnc1 | -6.16
C=C(C)CN(CC)C(=O)c1cc(F)ccc1NS(C)(=O)=O | -2.12
NC(=O)C1CCN(C(=O)c2ccn(-c3cccc(Cl)c3)n2)C1 (configuration not stated) | -0.433
CCC(C)[C@H](N)c1nnc(SCC(=O)Nc2ccc(C)cc2C)o1 (some centres not stated) | -3.32
O=C(CCC1CCCC1)N1CCC(O)(C(F)(F)F)C1 (configuration not stated) | -0.0394
O=C([C@H]1C[C@H]2OCC[C@H]2N(Cc2cccnc2)C1)N1CCCCO1 | -69.8
Cc1noc(Cl)c1CCC(=O)N1CCCCC1Cn1cccn1 (configuration not stated) | -12.6
COc1cc(NCCNC(=O)c2ccc3[nH]ccc3c2)cc(OC)c1 | 6.44
Fc1cnc(N2CC[C@@H]3O[C@@H](COCc4cccnc4)CC[C@@H]32)nc1 | 10.1
c1ccc(CCc2noc(CN3CCC(N4CCSCC4)CC3)n2)cc1 | -8.01
Cc1ccc(CN2CCCC3(CCN(Cc4ccoc4)CC3)C2)cc1 | -91
Cc1noc(CCCC(=O)N2CCCC2c2ccsc2)n1 (configuration not stated) | -3.02
O=C(O)c1ccccc1-c1cnc(Cn2c(=O)cc[nH]c2=O)s1 | 2.95
CC(c1nnc(-c2cccs2)o1)N1CCc2cncnc2C1 (configuration not stated) | 6.37
Cc1ccc(N2CCC3(CC2)CC(OCC(=O)N(C)C)CO3)nn1 (configuration not stated) | -7.59
Cc1cccc(N(CCC#N)S(=O)(=O)CC2CCCCO2)c1 (configuration not stated) | 6.48
Cc1oncc1C(=O)N1CCC2(CC1)CC(N1CCOCC1)C2 | -2.69

SMILES | cytotoxicity at 10 µM [%]
CCC1CN(C(=O)NCCOc2ccc3c(c2)OCO3)CCO1 (configuration not stated) | -4.25
CSC(C)CCN(Cc1ccccn1)Cc1sccc1C (configuration not stated) | -2.49
Cc1cc(=O)[nH]c(NC2CCN(S(=O)(=O)c3ccccc3)CC2)n1 | -3.02
Cc1cnn(CC(C)NCc2nc(-c3ccco3)no2)c1 (configuration not stated) | -16
COCCN1C(=O)CO[C@H]2CN(Cc3c[nH]nc3-c3ccccc3)C[C@@H]21 | -4.04
COc1ncccc1CNC(=O)C1CC(=O)N(C)C1 (configuration not stated) | -14.6
CCOCCN1CCN(C(C)C(=O)Nc2ccnn2C(C)C)CC1 (configuration not stated) | -7.87
Cc1ccc(C(=O)N2C[C@@H]3OCCN(CC4CCCC4)[C@@H]3C2)cn1 | -76
COCCCNC(=O)C1(NC(=O)c2ccc3[nH]ncc3c2)CCCC1 | -1.62
O=C1CNc2ncnc(Nc3cccc(Cn4cccn4)c3)c2N1 | 19.8
Cc1nc(NC(=O)N2CCCC(C(C)(C)O)C2)nn1C (configuration not stated) | 13.5
O=S(=O)(NCc1ccccc1)N1CCCN(c2ccncc2)CC1 | -11
CSc1ccc(CN2CCC(CCC(=O)Nc3ccccc3)CC2)cc1 | 6.8
Cc1nc(C)n(CC2CN(CC(=O)NC3CCCC3)CCO2)n1 (configuration not stated) | -4.83
O=S(=O)(c1c(Cl)nc2sccn12)N1CCC2(CCNCC2)C1 | 6.11
Cn1c(CN2CCOCC2)nnc1C1CCCN(CC(N)=O)C1 (configuration not stated) | 5.23
CCc1ncncc1C(=O)NCCNC(=O)c1ccc(C)c(F)c1 | 7.67
CCn1c(C2CCCN(Cc3cccc4cnccc34)C2)nn(C)c1=O (configuration not stated) | -6.29
CNCCN1C(=O)CC[C@H]2CN(c3cnc4ccccc4n3)CC[C@H]21 | -1.62
Cc1ccc(CN2CCN(c3cncc(N(C)C)n3)CC2=O)cc1C | -2.53
